Activity calls are given as the source filed them. How the calls were made is not given here.
Experiments:
[1] = system: Vesicular stomatitis virus; experiment: Antiviral activity against VSV infected in Vero76 cells assessed as reduction in virus plaque formation after 4 days by MTT assay; assay type: functional, organism-based; settings: Vero 76
Human alphaherpesvirus 1 = experiment: Antiviral activity against HSV1 infected in Vero76 cells assessed as reduction in virus plaque formation after 4 days by MTT assay; assay type: functional, organism-based; settings: Human alphaherpesvirus 1, Vero 76, 96 h
[2] = Cytotoxicity against mock-infected human MT4 cells assessed as reduction in cell viability after 96 hrs by MTT assay; assay type: cell-based
Summary of the method: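 Exponentially growing MT-4 cells seeded at 1 × 10^5 cells/mL in RPMI-1640 with 10% FCS, penicillin and streptomycin, with or without serial compound dilutions. Incubated at 37 °C, 5% CO2; viability read by MTT after 96 h. CC50 is the concentration reducing mock-infected cell viability by 50%.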

Yellow fever virus = experiment: Antiviral activity against YFV infected in BHK21 cells assessed as protection against virus-induced cytopathogenicity after 4 days by MTT assay; assay type: functional, organism-based; settings: BHK-21, 96 h
Summary of the method: (§1)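 MDBK (BVDV) or BHK-21 (YFV) cells were seeded at 3 × 10^4 or 5 × 10^4 cells/well respectively and grown overnight to confluent monolayers at 37 °C in 5% CO2. Monolayers were infected at m.o.i. 0.01 in serum-free medium. After 1 h, MEM Earle's with 1% FCS was added, with or without serial compound dilutions. After 3–4 days at 37 °C, viability was read by MTT. EC50 was taken as 50% protection from virus-induced cytopathogenicity.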

[3] = Cytotoxicity against mock-infected MDBK cells assessed as reduction in cell viability after 96 hrs by MTT assay; assay type: cell-based, Bos taurus; settings: cattle
Summary of the method: (§2)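 Cytotoxicity run in parallel with the antiviral assays. MDBK seeded at 6 × 10^5 and BHK at 1 × 10^6 cells/mL in maintenance medium with or without serial compound dilutions. Incubated 48–96 h at 37 °C, 5% CO2, then viability read by MTT. CC50 is the concentration reducing mock-infected cell viability by 50%.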

Vaccinia virus = experiment: Antiviral activity against VV infected in Vero76 cells assessed as reduction in virus plaque formation after 4 days by MTT assay; assay type: functional, organism-based; settings: Orthopoxvirus vaccinia; Vero 76
[4] = system: Human immunodeficiency virus 1; experiment: Antiviral activity against HIV1 infected in MT4 cells assessed as virus-induced cytopathogenicity after 4 days; assay type: functional, organism-based
[5] = system: Bovine viral diarrhea virus 1; experiment: Antiviral activity against BVDV infected in MDBK cells assessed as protection against virus-induced cytopathogenicity after 4 days by MTT assay; assay type: functional, organism-based; settings: Bovine viral diarrhea virus isolates and strains, 96 h; summary of the method: as §1
Coxsackievirus B2 = experiment: Antiviral activity against CVB2 infected in Vero76 cells assessed as reduction in virus plaque formation after 4 days by MTT assay; assay type: functional, organism-based; settings: Enterovirus B, Vero 76, 96 h
[6] = Cytotoxicity against mock-infected african green monkey Vero76 cells assessed as reduction in cell viability after 96 hrs by MTT assay; assay type: cell-based, Vero; settings: chlorocebus sabaeus
[7] = system: Respiratory syncytial virus; experiment: Antiviral activity against RSV infected in Vero76 cells assessed as reduction in virus plaque formation after 4 days by MTT assay; assay type: functional, organism-based; settings: human respiratory syncytial virus, Vero 76, 96 h
Poliovirus 1 = experiment: Antiviral activity against Sb1 virus infected in Vero76 cells assessed as reduction in virus plaque formation after 4 days by MTT assay; assay type: functional, organism-based; settings: Enterovirus C, Sabin, Vero 76, 96 h
[8] = Cytotoxicity against mock-infected BHK cells assessed as reduction in cell viability after 96 hrs by MTT assay; assay type: cell-based, Mesocricetus auratus; settings: hamster; summary of the method: as §2

Compound | Activity [1] | EC50 (Human alphaherpesvirus 1) [µM] | CC50 at 96 h [2] [µM] | EC50 (Yellow fever virus) [µM] | CC50 at 96 h [3] [µM] | Activity (Vaccinia virus) | Activity [4] | EC50 [5] [µM] | EC50 (Coxsackievirus B2) [µM] | CC50 at 96 h [6] [µM] | EC50 [7] [µM] | EC50 (Poliovirus 1) [µM] | CC50 at 96 h [8] [µM]
FC(F)(F)c1cc(/N=N\C2=C3CCCCN3CCC2)ccc1Br | inactive | 25 | 34 | 80 | > 100 | inactive | inactive | 61 | 42 | 100 | > 100 | 25 | > 100
CN1CCC/C1=C\N=N\c1ccc(F)c(C(F)(F)F)c1 | inactive | 60 | 11 | > 41 | > 100 | inactive | inactive | 100 | 71 | > 100 | > 100 | > 100 | 41
CN1CCC/C1=C\N=N\c1cccc(C(F)(F)F)c1 | inactive | – | 49 | > 50 | 90 | inactive | inactive | 21 | > 100 | > 100 | > 100 | > 100 | 50
Fc1ccccc1N1CCN(/C=C/N=N/c2ccccc2)CC1 | inactive | – | 32 | > 62 | 10 | inactive | inactive | > 10 | 6 | 34 | 6 | > 34 | 62
Clc1ccccc1/N=N\C1=C2CCCCN2CCC1 | inactive | – | 78 | > 93 | > 100 | inactive | inactive | > 100 | 32 | > 100 | 60 | > 100 | 93
O=[N+]([O-])c1cccc(/N=N\C2=C3CCCN3CCC2)c1 | inactive | – | > 100 | > 95 | 68 | inactive | inactive | > 68 | 54 | > 100 | > 100 | 60 | 95
FC(F)(F)c1cc(/N=N\C2=C3CCCCN3CCC2)cc(C(F)(F)F)c1 | inactive | – | 34 | > 19 | 31 | inactive | inactive | > 31 | 41 | 100 | > 100 | > 100 | 19
Clc1ccc(/N=N/C=C2\CCCN2Cc2ccccc2)cc1 | inactive | – | 17 | > 20 | 18 | inactive | inactive | > 18 | 23 | 70 | > 70 | > 70 | 20
CN1CCC/C1=C\N=N\c1cccc(Br)c1 | inactive | – | 55 | 7 | 52 | inactive | inactive | 9 | 16 | 80 | > 80 | > 80 | 41
CCOC(=O)c1ccc(/N=N/C=C/N2CCCCC2)cc1 | inactive | – | 33 | > 100 | > 100 | inactive | inactive | > 100 | 35 | > 100 | > 100 | 27 | > 100
Clc1ccc(N2CCN(/C=C/N=N/c3ccccc3)CC2)cc1 | inactive | – | 21 | 7.5 | 7.5 | inactive | inactive | > 7.5 | 7 | 45 | 7 | > 45 | 29
CN1C=C(/N=N/c2cccc3ccccc23)CCC1 | inactive | – | > 100 | > 100 | > 100 | inactive | inactive | 5 | 76 | ≥ 100 | > 100 | > 100 | > 100
FC(F)(F)c1cc(/N=N/C2=CN(Cc3ccccc3)CCC2)ccc1Cl | inactive | – | 43 | 22 | 28 | inactive | inactive | ≥ 28 | 4 | 48 | > 48 | > 48 | 32
COc1ccc(/N=N/C=C2\CCCN2C)cc1 | inactive | – | > 100 | > 77 | 67 | inactive | inactive | 18 | 5 | 100 | > 100 | > 100 | 77
CN1C=C(/N=N/c2cccc(C(F)(F)F)c2)CCC1 | inactive | – | > 100 | > 100 | > 100 | inactive | inactive | 90 | > 100 | > 100 | > 100 | > 100 | > 100
C(=C\N1CCN(c2ccccn2)CC1)/N=N/c1ccccc1 | inactive | – | 19 | > 75 | ≥ 100 | inactive | inactive | > 100 | 6 | 22 | 7 | > 22 | 75
CN1C=C(/N=N/c2ccc(Br)c(C(F)(F)F)c2)CCC1 | inactive | – | 50 | > 100 | > 100 | inactive | inactive | 40 | 40 | 80 | > 80 | > 80 | > 100
CN1C=C(/N=N/c2ccc(F)cc2)CCC1 | inactive | – | ≥ 100 | > 90 | 48 | inactive | inactive | > 48 | 53 | 77 | 30 | > 77 | 90

From ChEMBL document CHEMBL1144182, “Antimicrobial and cytotoxic arylazoenamines. Part III: antiviral activity of selected classes of arylazoenamines” (Bioorg Med Chem, 2008)
